Holding throughout (type): functional
Assay [1] has as its system Rattus norvegicus. Description: Antiallergic activity in rat assessed as inhibition of egg albumin-induced passive cutaneous anaphylaxis at 25 mg/kg, po treated for 15 mins followed by egg albumin-challenge measured after 30 mins relative to control. In outline:
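Oral PCA in rats: intradermal antiserum at four back sites (dose giving ~12×12 mm wheal), compound po 48 h later, 15 min before iv challenge with 0.5 mL saline containing 5 mg Evans blue plus 5 mg egg albumin; skin bluing read 30 min after challenge on two axes per wheal; six rats per dose versus ≥6 vehicle controls; percent inhibition from mean wheal size, one-sided t test.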

Assay [2] deals with Rattus norvegicus. Description: Antiallergic activity in iv dosed rat assessed as inhibition of egg albumin-induced passive cutaneous anaphylaxis treated for 30 secs followed by egg albumin-challenge measured after 30 mins. As to conditions: 0.5 h, read-out: ID50 (the source's name).
Assay [3] concerns Rattus norvegicus. Description: Antiallergic activity in rat assessed as inhibition of egg albumin-induced passive cutaneous anaphylaxis at 0.5 mg/kg, iv treated for 30 secs followed by egg albumin-challenge measured after 30 mins relative to control. The conditions noted are these: 0.5 h.

We go through 55 compounds from ChEMBL document CHEMBL3244146, “Pyranenamines: a new series of antiallergic compounds” (1979).

By inhibition in vivo is commonly meant the drop in the measured response relative to a control, in per cent. As to `CC(=O)C1=C(O)/C(=C(\C)Nc2ccccc2O)C(=O)OC1=O`, the inhibition in vivo at 25 mg/kg in assay [1] is -12%. In assay [2], the ED50 was found to be 2.8 mg/kg. For `CCCCCCC(=O)Oc1ccc(N/C(C)=C2\C(=O)OC(=O)C(C(C)=O)=C2O)cc1`, the inhibition in vivo at 0.5 mg/kg in assay [3] stood at 21%. Same read-out and setting: next, `CC(=O)C1=C(O)/C(=C(\C)Nc2cccc(C(=O)NC3C(=O)NC(=O)NC3=O)c2)C(=O)OC1=O`: 39%. For `CC(=O)C1=C(O)/C(=C(\C)Nc2ccccc2N)C(=O)OC1=O`, in assay [2], the ED50 amounted to 27.5 mg/kg. Regarding `CC(=O)C1=C(O)/C(=C(\C)N2CCOCC2)C(=O)OC1=O`, the inhibition in vivo at 0.5 mg/kg in assay [3] was determined as 2%. The same measure, in the same setting: in the case of `CC(=O)C1=C(O)/C(=C(\C)Nc2cccc(C(N)=O)c2)C(=O)OC1=O` it was -16%; in that of `CC(=O)C1=C(O)/C(=C(\C)Nc2cccc(NC=O)c2)C(=O)OC1=O`, 22%; in that of `CC(=O)C1=C(O)/C(=C(\C)Nc2cccc(NC(=N)NS(=O)(=O)c3ccc(C)cc3)c2)C(=O)OC1=O`, 2%. Same read-out and setting: next, `CC(=O)C1=C(O)/C(=C(\C)Nc2ccc(O)c(NS(C)(=O)=O)c2)C(=O)OC1=O`: 38%; `CC(=O)C1=C(O)/C(=C(\C)Nc2cccc(N3C(=O)CCC3=O)c2)C(=O)OC1=O`: 22%; `CNc1cccc(N/C(C)=C2\C(=O)OC(=O)C(C(C)=O)=C2O)c1`: -8%. Consider `CC(=O)C1=C(O)/C(=C(\C)Nc2cccc(C(=O)N(C)C)c2)C(=O)OC1=O`, for which the inhibition in vivo at 0.5 mg/kg in assay [3] was found to be 10%. The same measure, in the same setting: in the case of `CCCC(=O)Nc1cccc(N/C(C)=C2\C(=O)OC(=O)C(C(C)=O)=C2O)c1` it was 58%; in that of `CC(=O)C1=C(O)/C(=C(\C)Nc2ccc(OC(=O)NC3C=CC=CC=C3)cc2)C(=O)OC1=O`, 22%.

On to `CC(=O)CCC(=O)Nc1cccc(N/C(C)=C2\C(=O)OC(=O)C(C(C)=O)=C2O)c1`, for which the ED50 in assay [2] came out at 0.4 mg/kg. Regarding `CC(=O)c1c(O)oc(=O)c(C(C)=O)c1O`, in assay [2], the ED50 worked out at 14 mg/kg. For `CC(=O)NCc1cc(N/C(C)=C2\C(=O)OC(=O)C(C(C)=O)=C2O)ccc1O`, the inhibition in vivo at 0.5 mg/kg in assay [3] came out at 1%. The same measure, in the same setting: in the case of `CC(=O)C1=C(O)/C(=C(\C)Nc2cc(NS(=O)(=O)c3ccccc3)cc(NS(=O)(=O)c3ccccc3)c2)C(=O)OC1=O` it was -9%. For `CCCCC(=O)Oc1ccc(N/C(C)=C2\C(=O)OC(=O)C(C(C)=O)=C2O)cc1`, the inhibition in vivo at 25 mg/kg in assay [1] amounted to 36%. Further, in assay [3], the inhibition in vivo at 0.5 mg/kg came out at 34%. `CC(=O)C1=C(O)/C(=C(\C)Nc2ccc(NS(C)(=O)=O)cc2)C(=O)OC1=O`: in assay [3], the inhibition in vivo at 0.5 mg/kg was 20%. Same read-out and setting: in the case of `CC(=O)C1=C(O)/C(=C(\C)Nc2ccc(OC(N)=O)cc2)C(=O)OC1=O` it was 19%. Turning to `CC(=O)C1=C(O)/C(=C(\C)Nc2cccc(NC(=O)C(C)C)c2)C(=O)OC1=O`, the inhibition in vivo at 25 mg/kg in assay [1] was found to be 46%. Further, in assay [3], the inhibition in vivo at 0.5 mg/kg worked out at 72%. In the case of `CC(=O)Oc1ccc(N/C(C)=C2\C(=O)OC(=O)C(C(C)=O)=C2O)cc1`, the inhibition in vivo at 0.5 mg/kg in assay [3] is 41%. Regarding `CCCC(=O)Oc1ccc(N/C(C)=C2\C(=O)OC(=O)C(C(C)=O)=C2O)cc1`, the ED50 in assay [2] is 1.5 mg/kg. For the compound `CC(=O)C1=C(O)/C(=C(\C)Nc2ccc(S(N)(=O)=O)cc2)C(=O)OC1=O`, the inhibition in vivo at 0.5 mg/kg in assay [3] was found to be 12%. For `CC(=O)C1=C(O)/C(=C(\C)Nc2cccc(NC(N)=O)c2)C(=O)OC1=O`, the inhibition in vivo at 25 mg/kg in assay [1] amounted to 6%. In addition, in assay [3], the inhibition in vivo at 0.5 mg/kg was found to be 45%. For `CNc1cc(N/C(C)=C2\C(=O)OC(=O)C(C(C)=O)=C2O)ccc1O`, the inhibition in vivo at 0.5 mg/kg in assay [3] is -6%. The same measure, in the same setting: in the case of `CC(=O)C1=C(O)/C(=C(\C)Nc2cccc(NS(C)(=O)=O)c2)C(=O)OC1=O` it was 28%.

`CC(=O)C1=C(O)/C(=C(\C)Nc2ccc(NC=O)cc2)C(=O)OC1=O`: in assay [1], the inhibition in vivo at 25 mg/kg was -6%. Besides, the inhibition in vivo at 0.5 mg/kg in assay [3] was 49%.

For the compound `CC(=O)C1=C(O)/C(=C(\C)Nc2cccc(S(N)(=O)=O)c2)C(=O)OC1=O`, the inhibition in vivo at 0.5 mg/kg in assay [3] worked out at 45%. On to `CC(=O)C1=C(O)/C(=C(\C)Nc2cccc(N)c2)C(=O)OC1=O`, for which, in assay [2], the ED50 is 0.3 mg/kg. `CC(=O)C1=C(O)/C(=C(\C)Nc2cccc(OCC(=O)O)c2)C(=O)OC1=O`: the inhibition in vivo at 0.5 mg/kg in assay [3] worked out at 6%. For `CC(=O)C1=C(O)/C(=C(\C)Nc2ccc3oc(C)nc3c2)C(=O)OC1=O`, the inhibition in vivo at 0.5 mg/kg in assay [3] came to 13%. On to `CC(=O)C1=C(O)/C(=C(\C)Nc2cc(C(F)(F)F)cc(C(F)(F)F)c2)C(=O)OC1=O`, for which, in assay [3], the inhibition in vivo at 0.5 mg/kg was found to be 14%. Regarding `CC(=O)C1=C(O)/C(=C(\C)Nc2ccc(NC(N)=O)cc2)C(=O)OC1=O`, in assay [1], the inhibition in vivo at 25 mg/kg was -17%. The inhibition in vivo at 0.5 mg/kg in assay [3] was determined as 38%. Take `COc1ccc(N/C(C)=C2\C(=O)OC(=O)C(C(C)=O)=C2O)cc1NC(C)=O`: the inhibition in vivo at 0.5 mg/kg in assay [3] was found to be 27%. The same measure, in the same setting: next, `CC(=O)C1=C(O)/C(=C(\C)Nc2ccc(Br)cc2)C(=O)OC1=O`: 0%. Regarding `CC(=O)C1=C(O)/C(=C(\C)Nc2ccc(S)cc2)C(=O)OC1=O`, in assay [2], the ED50 stood at 1.9 mg/kg. Take `CC(=O)Nc1ccccc1N/C(C)=C1\C(=O)OC(=O)C(C(C)=O)=C1O`: the inhibition in vivo at 0.5 mg/kg in assay [3] is -12%. Turning to `CCCCCC(=O)c1c(O)oc(=O)c(C(=O)CCCCC)c1O`, in assay [2], the ED50 is 6 mg/kg.

Take `CCNC(=O)c1cccc(N/C(C)=C2\C(=O)OC(=O)C(C(C)=O)=C2O)c1`: in assay [3], the inhibition in vivo at 0.5 mg/kg is -4%.

For the compound `CC(=O)NCc1cccc(N/C(C)=C2\C(=O)OC(=O)C(C(C)=O)=C2O)c1`, the inhibition in vivo at 0.5 mg/kg in assay [3] was 4%. As to `CC(=O)C1=C(O)/C(=C(\C)Nc2c(O)cccc2O)C(=O)OC1=O`, the inhibition in vivo at 0.5 mg/kg in assay [3] is -22%. On the same count and under the same terms, next, `CNC(=O)c1cc(N/C(C)=C2\C(=O)OC(=O)C(C(C)=O)=C2O)ccc1O`: 38%. Take `CC(=O)C1=C(O)/C(=C(\C)Nc2ccc(N)cc2)C(=O)OC1=O`: the inhibition in vivo at 25 mg/kg in assay [1] worked out at 23%. Also, the inhibition in vivo at 0.5 mg/kg in assay [3] amounted to 58%.

`CCC(=O)Oc1ccc(N/C(C)=C2\C(=O)OC(=O)C(C(C)=O)=C2O)cc1`: the inhibition in vivo at 0.5 mg/kg in assay [3] came out at 16%.

Take `CCC(=O)Nc1ccc(N/C(C)=C2\C(=O)OC(=O)C(C(C)=O)=C2O)cc1`: in assay [2], the ED50 turned out to be 1.6 mg/kg. Regarding `CC(=O)C1=C(O)/C(=C(\C)Nc2cccc(NS(N)(=O)=O)c2)C(=O)OC1=O`, the inhibition in vivo at 25 mg/kg in assay [1] turned out to be 13%. Further, the inhibition in vivo at 0.5 mg/kg in assay [3] came out at 45%. For `CCOC(=O)Nc1cccc(N/C(C)=C2\C(=O)OC(=O)C(C(C)=O)=C2O)c1`, in assay [2], the ED50 stood at 0.4 mg/kg. Regarding `CC(=O)Nc1ccc(O)c(N/C(C)=C2\C(=O)OC(=O)C(C(C)=O)=C2O)c1`, in assay [1], the inhibition in vivo at 25 mg/kg is 4%. In assay [3], the inhibition in vivo at 0.5 mg/kg worked out at 40%. As for `CC(=O)C1=C(O)/C(=C(\C)Nc2ccc(NS(=O)(=O)c3ccccc3)cc2)C(=O)OC1=O`, the inhibition in vivo at 0.5 mg/kg in assay [3] turned out to be 4%.

Regarding `CCCCCC(=O)Oc1ccc(N/C(C)=C2\C(=O)OC(=O)C(C(C)=O)=C2O)cc1`, the ED50 in assay [2] is 12.1 mg/kg. For the compound `CC(=O)C1=C(O)/C(=C(\C)Nc2ccccc2NC=O)C(=O)OC1=O`, in assay [1], the inhibition in vivo at 25 mg/kg amounted to 31%. Also, the inhibition in vivo at 0.5 mg/kg in assay [3] is 52%. As for `CC(=O)C1=C(O)/C(=C(\C)Nc2ccc(OC(=O)C(C)(C)C)cc2)C(=O)OC1=O`, the inhibition in vivo at 0.5 mg/kg in assay [3] came out at 3%. Same read-out and setting: in the case of `CNC(=O)c1cccc(N/C(C)=C2\C(=O)OC(=O)C(C(C)=O)=C2O)c1` it was 24%.
